Measured values reported in ChEMBL document CHEMBL5705899 (Biochem J, 2014).
Calls of active or inactive are those of the source. The calls are words filed in the database; no cut-off is given here.

Assays:
[1] = target: Tyrosine-protein kinase ITK/TSK (Homo sapiens) (UniProt Q08881); experiment: Inhibition of human ITK at 1 uM using polyEY as substrate in presence of 33P-ATP by ProQinase assay
[2] = target: Ephrin type-A receptor 1 (Homo sapiens) (UniProt P21709); experiment: Inhibition of human EPHA1 at 1 uM using polyEY as substrate in presence of 33P-ATP by ProQinase assay
[3] = target: Insulin receptor-related protein (Homo sapiens) (UniProt P14616); experiment: Inhibition of human INSRR at 1 uM using poly(Ala,Glu,Lys,Tyr) as substrate in presence of 33P-ATP by ProQinase assay
[4] = target: Protein-tyrosine kinase 2-beta (Homo sapiens) (UniProt Q14289); experiment: Inhibition of human PYK2 at 1 uM using polyEY as substrate in presence of 33P-ATP by ProQinase assay
[5] = target: Tyrosine-protein kinase ABL1 (Homo sapiens) (UniProt P00519); experiment: Inhibition of recombinant human N-terminal GST-tagged ABL (118 to 535 residues) expressed in Escherichia coli co-expressed with His-tagged YopH assessed as remaining activity at 1 uM using EAIYAAPFAKKK as substrate incubated for 30 mins in presence of [gamma-33P]ATP by filter binding method relative to control
[6] = target: Serine/threonine-protein kinase 17A (Homo sapiens) (UniProt Q9UEE5); experiment: Inhibition of human STK17A at 1 uM using RB-CTF as substrate in presence of 33P-ATP by ProQinase assay
[7] = target: Vascular endothelial growth factor receptor 3 (Homo sapiens) (UniProt P35916); experiment: Inhibition of human VEGFR3 at 1 uM using polyEY as substrate in presence of 33P-ATP by ProQinase assay
[8] = target: Proto-oncogene tyrosine-protein kinase Src (Homo sapiens) (UniProt P12931); experiment: (§1) Inhibition of recombinant human N-terminal His6-tagged SRC (1 to 536 residues) expressed in baculovirus infected Sf21 cells assessed as remaining activity at 1 uM using KVEKIGEGTYGVVYK as substrate incubated for 30 mins in presence of [gamma-33P]ATP by filter binding method relative to control
[9] = target: CDK9/Cyclin K (Homo sapiens) (UniProt P50750+O75909); experiment: Inhibition of human CDK9/CycK at 1 uM using RBER-CHKtide as substrate in presence of 33P-ATP by ProQinase assay; format: protein-complex assay
[10] = target: Inhibitor of nuclear factor kappa-B kinase subunit beta (Homo sapiens) (UniProt O14920); experiment: Inhibition of human IKKbeta at 1 uM using RBER-CHKtide as substrate in presence of 33P-ATP by ProQinase assay
[11] = target: Phosphatidylinositol 4-kinase alpha (Homo sapiens, UniProt P42356); experiment: Inhibition of PI4Kalpha (unknown origin) using D-myo-PtdIns as substrate incubated for 45 mins by ADP-Glo assay
Procedure, shortened: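 PI4Kα: 1 nM enzyme, 72 μM ATP, 25 μM PtdIns. PI4Kβ: 2 nM enzyme, 220 μM ATP, 50 μM PtdIns. Reactions ran 45 min at ambient temperature; ADP-Glo reagent was added for 40 min, then detection reagent for 30 min, then luminescence was read.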

[12] = target: Protein kinase C eta type (Homo sapiens) (UniProt P24723); experiment: Inhibition of human PKCeta at 1 uM using histon H2B as substrate in presence of 33P-ATP by ProQinase assay
[13] = target: Tyrosine-protein kinase CSK (Homo sapiens) (UniProt P41240); experiment: Inhibition of recombinant human N-terminal GST-tagged CSK (1 to 450 residues) expressed in Escherichia coli assessed as remaining activity at 1 uM Cdc2 peptide as substrate incubated for 30 mins in presence of [gamma-33P]ATP by filter binding method relative to control
[14] = target: MAP kinase-interacting serine/threonine-protein kinase 1 (Homo sapiens) (UniProt Q9BUB5); experiment: Inhibition of recombinant human N-terminal GST-tagged C-terminal His6-tagged MNK1 (2 to 424 residues) expressed in Escherichia coli assessed as remaining activity at 1 uM using eIF4E as substrate incubated for 30 mins in presence of [gamma-33P]ATP by filter binding method relative to control
[15] = target: Serine/threonine-protein kinase pim-3 (Homo sapiens) (UniProt Q86V86); experiment: Inhibition of human PIM3 at 1 uM using RBER-GSK3 as substrate in presence of 33P-ATP by ProQinase assay
[16] = target: Phosphorylase b kinase gamma catalytic chain, skeletal muscle/heart isoform (Homo sapiens) (UniProt Q16816); experiment: Inhibition of human PHKG1 at 1 uM using 3xChocktide-PKC as substrate in presence of 33P-ATP by ProQinase assay
[17] = target: Ribosomal protein S6 kinase beta-2 (Homo sapiens) (UniProt Q9UBS0); experiment: Inhibition of human S6K-beta at 1 uM using RBER-CHKtide as substrate in presence of 33P-ATP by ProQinase assay
[18] = system: TGF-beta receptor type-1 (Homo sapiens), P36897 [T204D]; experiment: as §1, with “GST-tagged TGFBR1 T204D mutant (200” for “His6-tagged SRC (1”, “501” for “536”, “crosstide peptide” for “KVEKIGEGTYGVVYK”
[19] = target: Serine/threonine-protein kinase Sgk3 (Homo sapiens) (UniProt Q96BR1); experiment: Inhibition of human SGK3 at 1 uM using RBER-GSK3 as substrate in presence of 33P-ATP by ProQinase assay
[20] = target: Tyrosine-protein kinase FRK (Homo sapiens) (UniProt P42685); experiment: Inhibition of human FRK at 1 uM using PolyEY as substrate in presence of 33P-ATP by ProQinase assay
[21] = target: Interleukin-1 receptor-associated kinase 1 (Homo sapiens) (UniProt P51617); experiment: Inhibition of recombinant human N-terminal GST-tagged IRAK1 (1 to 712 residues) expressed in baculovirus infected Sf21 cells assessed as remaining activity at 1 uM using MBP as substrate incubated for 30 mins in presence of [gamma-33P]ATP by filter binding method relative to control
[22] = target: MAP kinase-activated protein kinase 5 (Homo sapiens) (UniProt Q8IW41); experiment: Inhibition of human MAPKAPK5 at 1 uM using RBER-CHKtide as substrate in presence of 33P-ATP by ProQinase assay
[23] = target: Serine/threonine-protein kinase D3 (Homo sapiens) (UniProt O94806); experiment: Inhibition of human PKCnu at 1 uM using bio-4xCHKT as substrate in presence of 33P-ATP by ProQinase assay
[24] = target: Serine/threonine-protein kinase MRCK beta (Homo sapiens) (UniProt Q9Y5S2); experiment: Inhibition of human CDC42BPB at 1 uM using RB-S6P as substrate in presence of 33P-ATP by ProQinase assay
[25] = target: Mitogen-activated protein kinase kinase kinase 14 (Homo sapiens) (UniProt Q99558); experiment: Inhibition of human NIK at 1 uM using RBER-CHKtide as substrate in presence of 33P-ATP by ProQinase assay

Sequence of Insulin receptor-related protein (Homo sapiens) (P14616 27-742 limits assumed): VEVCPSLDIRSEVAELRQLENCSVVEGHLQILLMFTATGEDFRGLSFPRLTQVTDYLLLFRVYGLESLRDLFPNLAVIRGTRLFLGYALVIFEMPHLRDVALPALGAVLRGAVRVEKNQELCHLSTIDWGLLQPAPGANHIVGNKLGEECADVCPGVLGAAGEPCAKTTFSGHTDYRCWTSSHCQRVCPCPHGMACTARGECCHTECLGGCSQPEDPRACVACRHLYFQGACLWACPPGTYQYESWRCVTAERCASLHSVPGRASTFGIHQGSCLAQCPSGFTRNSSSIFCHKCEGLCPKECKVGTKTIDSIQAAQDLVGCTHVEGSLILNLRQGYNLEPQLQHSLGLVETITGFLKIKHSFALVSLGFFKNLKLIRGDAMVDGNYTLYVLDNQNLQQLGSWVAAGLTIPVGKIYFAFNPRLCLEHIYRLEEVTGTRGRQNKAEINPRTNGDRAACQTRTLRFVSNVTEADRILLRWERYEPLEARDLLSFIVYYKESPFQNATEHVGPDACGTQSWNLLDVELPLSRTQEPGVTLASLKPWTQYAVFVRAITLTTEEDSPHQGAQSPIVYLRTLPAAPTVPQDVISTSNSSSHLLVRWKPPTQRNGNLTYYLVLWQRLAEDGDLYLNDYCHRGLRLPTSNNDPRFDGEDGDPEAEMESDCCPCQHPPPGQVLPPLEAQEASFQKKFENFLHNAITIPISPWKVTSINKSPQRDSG
Sequence of Insulin receptor-related protein (Homo sapiens) (P14616 747-1297 limits assumed): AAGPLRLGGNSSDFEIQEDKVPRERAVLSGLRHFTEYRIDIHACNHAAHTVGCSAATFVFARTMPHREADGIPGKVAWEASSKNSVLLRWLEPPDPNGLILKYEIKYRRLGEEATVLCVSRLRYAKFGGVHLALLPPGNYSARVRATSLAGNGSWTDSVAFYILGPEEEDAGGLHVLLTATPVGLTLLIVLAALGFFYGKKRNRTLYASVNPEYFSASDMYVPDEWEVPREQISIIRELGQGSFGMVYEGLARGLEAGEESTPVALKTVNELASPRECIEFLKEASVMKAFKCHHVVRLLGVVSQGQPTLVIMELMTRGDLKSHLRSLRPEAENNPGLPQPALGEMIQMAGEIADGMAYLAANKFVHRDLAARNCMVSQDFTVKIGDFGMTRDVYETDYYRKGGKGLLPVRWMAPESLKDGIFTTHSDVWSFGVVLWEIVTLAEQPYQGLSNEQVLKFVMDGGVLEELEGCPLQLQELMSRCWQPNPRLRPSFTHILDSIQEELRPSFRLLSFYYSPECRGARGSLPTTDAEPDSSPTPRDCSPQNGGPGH
Sequence of Ephrin type-A receptor 1 (Homo sapiens) (P21709 whole entry): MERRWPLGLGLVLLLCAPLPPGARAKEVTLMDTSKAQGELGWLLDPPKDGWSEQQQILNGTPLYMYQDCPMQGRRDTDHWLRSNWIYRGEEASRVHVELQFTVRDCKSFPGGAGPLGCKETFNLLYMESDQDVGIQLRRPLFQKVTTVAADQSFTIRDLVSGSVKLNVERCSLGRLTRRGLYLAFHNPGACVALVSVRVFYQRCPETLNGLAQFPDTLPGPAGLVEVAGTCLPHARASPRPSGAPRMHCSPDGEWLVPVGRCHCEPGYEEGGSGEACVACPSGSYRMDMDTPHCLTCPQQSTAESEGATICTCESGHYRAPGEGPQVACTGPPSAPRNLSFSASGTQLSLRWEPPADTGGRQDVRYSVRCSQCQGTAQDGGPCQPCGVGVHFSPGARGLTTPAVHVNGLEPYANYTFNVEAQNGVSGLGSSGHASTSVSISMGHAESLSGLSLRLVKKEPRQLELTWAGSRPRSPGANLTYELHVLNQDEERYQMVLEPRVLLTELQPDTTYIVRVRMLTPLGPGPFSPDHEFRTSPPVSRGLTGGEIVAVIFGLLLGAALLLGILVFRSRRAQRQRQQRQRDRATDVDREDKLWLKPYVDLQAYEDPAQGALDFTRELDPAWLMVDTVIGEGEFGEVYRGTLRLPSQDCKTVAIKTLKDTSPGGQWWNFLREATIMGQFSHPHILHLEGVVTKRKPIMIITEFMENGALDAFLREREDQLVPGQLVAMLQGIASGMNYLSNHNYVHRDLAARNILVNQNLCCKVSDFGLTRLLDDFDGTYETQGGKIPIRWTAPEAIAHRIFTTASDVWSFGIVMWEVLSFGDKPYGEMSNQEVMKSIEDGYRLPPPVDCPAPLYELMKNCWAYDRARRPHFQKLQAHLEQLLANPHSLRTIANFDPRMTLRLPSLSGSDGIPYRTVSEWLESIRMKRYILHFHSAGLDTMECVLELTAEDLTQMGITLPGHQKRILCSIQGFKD
Sequence of Proto-oncogene tyrosine-protein kinase Src (Homo sapiens) (P12931 2-536 limits assumed): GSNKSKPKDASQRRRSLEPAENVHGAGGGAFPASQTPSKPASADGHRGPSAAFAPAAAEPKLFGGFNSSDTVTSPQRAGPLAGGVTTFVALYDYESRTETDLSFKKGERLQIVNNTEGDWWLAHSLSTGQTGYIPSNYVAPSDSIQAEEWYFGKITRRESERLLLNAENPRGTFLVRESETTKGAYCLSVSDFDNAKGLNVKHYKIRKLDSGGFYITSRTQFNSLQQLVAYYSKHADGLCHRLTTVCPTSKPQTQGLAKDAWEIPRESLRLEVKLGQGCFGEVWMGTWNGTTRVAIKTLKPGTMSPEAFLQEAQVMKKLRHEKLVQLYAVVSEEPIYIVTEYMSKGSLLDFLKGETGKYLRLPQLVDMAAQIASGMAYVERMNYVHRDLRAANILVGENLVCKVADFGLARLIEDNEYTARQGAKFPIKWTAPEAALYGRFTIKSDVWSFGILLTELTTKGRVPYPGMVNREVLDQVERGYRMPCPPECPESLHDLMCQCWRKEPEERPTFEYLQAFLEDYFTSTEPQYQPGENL
Sequence of Tyrosine-protein kinase FRK (Homo sapiens) (P42685 whole entry, the tested form may be a part): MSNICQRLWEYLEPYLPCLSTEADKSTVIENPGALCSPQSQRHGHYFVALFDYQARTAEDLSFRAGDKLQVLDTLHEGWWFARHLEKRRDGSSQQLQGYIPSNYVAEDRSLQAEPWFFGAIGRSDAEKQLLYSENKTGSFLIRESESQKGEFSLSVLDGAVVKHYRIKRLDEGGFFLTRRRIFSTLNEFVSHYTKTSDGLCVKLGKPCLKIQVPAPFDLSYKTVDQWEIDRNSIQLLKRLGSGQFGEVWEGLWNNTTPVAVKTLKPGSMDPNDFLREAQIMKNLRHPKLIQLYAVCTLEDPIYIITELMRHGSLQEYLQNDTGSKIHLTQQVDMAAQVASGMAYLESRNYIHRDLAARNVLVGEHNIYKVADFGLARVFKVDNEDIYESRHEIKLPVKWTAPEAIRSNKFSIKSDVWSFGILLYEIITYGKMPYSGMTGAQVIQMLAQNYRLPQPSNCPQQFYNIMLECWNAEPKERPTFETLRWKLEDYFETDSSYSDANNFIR
Sequence of Serine/threonine-protein kinase MRCK beta (Homo sapiens) (Q9Y5S2 whole entry): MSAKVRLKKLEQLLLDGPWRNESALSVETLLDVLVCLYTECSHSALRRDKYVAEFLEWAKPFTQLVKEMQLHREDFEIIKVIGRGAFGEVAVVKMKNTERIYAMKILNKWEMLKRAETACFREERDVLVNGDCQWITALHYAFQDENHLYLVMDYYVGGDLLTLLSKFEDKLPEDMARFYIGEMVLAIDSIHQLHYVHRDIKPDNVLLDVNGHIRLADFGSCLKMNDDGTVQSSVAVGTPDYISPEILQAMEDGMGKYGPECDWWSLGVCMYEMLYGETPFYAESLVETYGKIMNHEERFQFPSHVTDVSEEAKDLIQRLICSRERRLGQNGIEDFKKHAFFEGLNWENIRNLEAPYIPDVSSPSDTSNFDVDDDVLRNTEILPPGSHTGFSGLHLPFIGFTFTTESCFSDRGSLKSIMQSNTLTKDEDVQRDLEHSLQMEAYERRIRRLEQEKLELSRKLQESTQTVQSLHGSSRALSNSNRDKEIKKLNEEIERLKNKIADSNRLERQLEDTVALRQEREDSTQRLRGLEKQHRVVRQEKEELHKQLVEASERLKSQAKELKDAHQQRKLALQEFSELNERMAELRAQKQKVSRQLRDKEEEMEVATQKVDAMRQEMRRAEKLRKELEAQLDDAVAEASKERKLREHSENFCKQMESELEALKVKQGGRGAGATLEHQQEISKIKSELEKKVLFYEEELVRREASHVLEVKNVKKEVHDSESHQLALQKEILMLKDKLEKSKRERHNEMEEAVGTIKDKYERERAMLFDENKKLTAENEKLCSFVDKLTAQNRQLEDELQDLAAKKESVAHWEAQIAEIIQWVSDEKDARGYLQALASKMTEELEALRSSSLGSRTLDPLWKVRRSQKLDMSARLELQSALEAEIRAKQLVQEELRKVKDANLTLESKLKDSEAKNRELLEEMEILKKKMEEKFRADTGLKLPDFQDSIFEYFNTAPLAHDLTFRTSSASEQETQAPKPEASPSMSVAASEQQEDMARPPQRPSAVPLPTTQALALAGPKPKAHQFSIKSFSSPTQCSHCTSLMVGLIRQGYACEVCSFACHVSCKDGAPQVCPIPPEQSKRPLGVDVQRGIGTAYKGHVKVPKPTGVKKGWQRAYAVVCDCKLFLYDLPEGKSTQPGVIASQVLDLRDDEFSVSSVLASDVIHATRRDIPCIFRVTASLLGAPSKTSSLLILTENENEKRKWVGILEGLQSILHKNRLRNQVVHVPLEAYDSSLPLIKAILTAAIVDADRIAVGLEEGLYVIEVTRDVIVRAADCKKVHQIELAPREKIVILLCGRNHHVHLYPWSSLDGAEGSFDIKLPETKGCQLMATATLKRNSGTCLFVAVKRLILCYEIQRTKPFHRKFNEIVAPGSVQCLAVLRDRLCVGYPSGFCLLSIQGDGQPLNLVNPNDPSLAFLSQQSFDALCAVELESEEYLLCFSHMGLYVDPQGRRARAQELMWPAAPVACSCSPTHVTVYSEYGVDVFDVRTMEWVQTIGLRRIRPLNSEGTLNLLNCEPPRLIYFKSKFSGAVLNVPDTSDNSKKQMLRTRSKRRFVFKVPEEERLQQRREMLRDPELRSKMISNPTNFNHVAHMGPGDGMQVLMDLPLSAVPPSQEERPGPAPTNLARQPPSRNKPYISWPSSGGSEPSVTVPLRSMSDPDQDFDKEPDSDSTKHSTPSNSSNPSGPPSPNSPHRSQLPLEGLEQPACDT

What does the source list for `CC(C)(O)CNc1ncc(-c2ccnc(Nc3ccnc(Cl)c3)n2)c(CC2CC2)n1`?
inhibition [1]: inactive; inhibition [2]: inactive; inhibition [3]: inactive; inhibition [4]: inactive; Activity [5]: 87%; inhibition [6]: inactive; inhibition [7]: inactive; Activity [8]: 84%; inhibition [9]: inactive; inhibition [10]: inactive; IC50 [11]: 4.07 µM; inhibition [12]: inactive; Activity [13]: 132%; Activity [14]: 122%; inhibition [15]: inactive; inhibition [16]: inactive; inhibition [17]: inactive; Activity [18]: 123%; inhibition [19]: inactive; inhibition [20]: inactive; Activity [21]: 112%; inhibition [22]: inactive; inhibition [23]: inactive; inhibition [24]: inactive; inhibition [25]: inactive
